Screening results deposited in PubChem by The Scripps Research Institute Molecular Screening Center.
Sampled rows, rich in hits. Any-hit rate of the full collection: about 3.2%.
PRMT1 inh – PRMT1 methyltransferase inhibitors, primary screen, biochemical, fluorescence polarization; recombinant PRMT1, activity-based probe fluorescence polarization; hit rate 1.3% among 370,000; Protein arginine N-methyltransferase 1 (Homo sapiens), Q99873; inhibition, % at 2.79 µM;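 active = inhibition above about 21% made by adding two undisclosed values, limit read from the data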
HTRA1 inh – HTRA1 serine protease inhibitors, primary screen, biochemical, fluorescence polarization, HTS | Q92743 | recombinant HTRA1, FP-rhodamine activity-based probe | inhibition, % at 5.96 µM | AID 504803, 2011 | hit rate 0.5% among 340,000; in the data active = inhibition above about 36%;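 also: 0% = enzyme with DMSO and 100% = wells lacking enzyme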
Target sequence (Q92743 whole entry, looked up): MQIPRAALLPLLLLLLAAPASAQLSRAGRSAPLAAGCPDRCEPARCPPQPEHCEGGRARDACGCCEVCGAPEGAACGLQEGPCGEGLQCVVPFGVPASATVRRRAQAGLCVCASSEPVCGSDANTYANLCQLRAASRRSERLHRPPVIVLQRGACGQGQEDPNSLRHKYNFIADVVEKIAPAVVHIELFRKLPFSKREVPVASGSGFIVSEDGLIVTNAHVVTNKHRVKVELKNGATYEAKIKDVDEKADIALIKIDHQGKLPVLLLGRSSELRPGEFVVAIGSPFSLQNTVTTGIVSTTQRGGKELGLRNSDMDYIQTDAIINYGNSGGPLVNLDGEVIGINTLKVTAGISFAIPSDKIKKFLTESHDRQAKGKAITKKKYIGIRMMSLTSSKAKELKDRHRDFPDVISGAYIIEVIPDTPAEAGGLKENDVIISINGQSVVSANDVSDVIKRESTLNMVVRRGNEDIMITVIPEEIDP
ABHD4 inh – ABHD4 inhibitors, primary screen, biochemical, fluorescence polarization, mouse | (Lyso)-N-acylphosphatidylethanolamine lipase (Mus musculus), Q8VD66 | purified mABHD4, FP-Rh probe fluorescence polarization | inhibition, % at 8.92 µM | hit rate 0.54% among 370,000 | AID 720543, 2013;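 active = inhibition exceeding the mean over every tested compound plus 3 SD, cut at about 30% in these data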;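 also: 0% = plate median of compound wells and 100% = S159A mutant with DMSO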
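Test system: mABHD4 protein; Read-out basis: % inhibition; Incubation: 45 min + 60 min at 25 °C; Repeats: single replicate; Technique: fluorescence polarization with parallel and perpendicular emission, 525/598 nm; Compound: 8.92 µM, single dose; Benchmarks: full inhibition S159A mutant plus DMSO, zero as sample-well median.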
DAGLB inh – DAGLB lipase inhibitors, primary screen, biochemical, fluorescence, HTS; Diacylglycerol lipase-beta (Homo sapiens), Q8NCG7; HEK293T DAGLB membrane lysate, EnzChek fluorogenic substrate; inhibition, % at 5.17 µM; hit rate 0.059% among 340,000; AID 504411, 2011; in the data active = inhibition above about 34%;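 also: 0% = enzyme with vehicle and 100% = wells lacking enzyme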
rCAG RNA binder – binders of r(CAG) RNA repeats, primary screen, biochemical, fluorescence | r(CAG) RNA repeat, TO-PRO-1 dye displacement fluorescence | inhibition, % at 3 µM | hit rate 1.3% among 370,000 | AID 651821, 2012;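 active = inhibition above the plate cutoff, the mean of all test compounds on that plate plus 3 SD, cut at about 35% in these data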;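 also: 0% = DMSO alone and 100% = 100 µM mitoxantrone as full dye displacement; higher means more dye released from RNA so lower well fluorescence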
LEDGF integ inh – blockers of LEDGF/p75-dependent integrase strand transfer – biochemical, TR-FRET, high throughput, primary screen | TR-FRET IN-LEDGF/p75 DNA integration, Eu/Cy5 | AID 743269, 2014 | HIV-1 integrase (with human LEDGF/p75) | inhibition, % at 3.7 µM | hit rate 0.64% among 370,000;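 active = inhibition above the screen-wide mean plus 3 SD, cut at about 13% in these data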;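 also: signal is the Cy5 over europium emission ratio at 671 and 618 nm; 0% = plate median of compound wells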
rCAG bind conf – small molecules binding CAG repeat RNA – biochemical, fluorescence, confirmation | hit rate 70% among 4,300 | inhibition, % at 3 µM | AID 652065, 2013 | r(CAG) RNA repeat, TO-PRO-1 dye displacement fluorescence | shares compounds with rCAG RNA binder;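 active = inhibition above a per-plate cutoff, the mean inhibition of sample wells plus 3 SD, cut at about 35% in these data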;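 also: loss of TO-PRO-1 fluorescence as compound displaces dye from 1x1 AA loop RNA; 0% = DMSO only wells and 100% = 100 µM mitoxantrone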
dCAG dye counter – displacement of TO-PRO-1 from CAG DNA duplex, counter-screen for rCAG RNA repeat binder project, biochemical, fluorescence, TO-PRO-1 dye, d(CAG) DNA oligo | shares compounds with rCAG RNA binder | d(CAG) DNA oligo TO-PRO-1 dye displacement | inhibition, % at 3 µM | hit rate 94% among 4,300 | AID 652068, 2013;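 active = inhibition above its plate's cutoff, the mean test-well inhibition plus 3 SD, cut at about 4.8% in these data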;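 also: 0% = DNA dye mix with DMSO and 100% = 100 µM mitoxantrone; hits displace the dye from DNA and so lower well fluorescence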
dCAG dye DR – inhibitors of DNA CAG/GTC TO-PRO-1 complex, dose response, counter-screen for rCAG RNA repeat binder project, biochemical, fluorescence, TO-PRO-1 dye | shares compounds with rCAG RNA binder | DNA CAG/GTC duplex TO-PRO-1 dye displacement fluorescence | IC50, µM | hit rate 20% among 250; in the data active = IC50 below about 10 µM
An asterisk follows results filed as active; i = inactive; / = no result shown.

SMILES	PRMT1 inh	HTRA1 inh	ABHD4 inh	DAGLB inh	rCAG RNA binder	LEDGF integ inh	rCAG bind conf	dCAG dye counter	others
COC(=O)c1c(N2C(=O)Nc3ccccc3N2O)sc2c1CCCC2	2	-4	-8	5	40*	5	36*	8.4*
COc1ccc2[nH]c(C(=O)O)c(NS(=O)(=O)c3ccc(C)c(C)c3)c2c1	1	7	9	-1	44*	3	24	5.9*
CCOc1ccc(C(=O)N(Cc2ccc(OC)cc2)Cc2cc3cc(OC)ccc3[nH]c2=O)cc1	-2	2	-2	1	0	-1	/	/
CC1(C(=O)NS(=O)(=O)c2ccc(C#N)cc2)CCN1C(=O)Cc1ccc(-c2ccccc2)cc1 (stereo unspecified)	3	/	0	/	42*	2	43*	11*
COc1ccc(C/C(C)=N\NC(=O)c2cn(C)c3ccccc23)cc1OC	2	-17	-13	-6	5	0	/	/
CC(=O)c1ccc(NC(=O)C(C)OC(=O)c2ccc(NS(=O)(=O)c3ccc(F)c(F)c3)cc2)cc1 (stereo unspecified)	0	-36	-21	0	53*	-2	43*	17*
COc1ccc(NC(=O)C2CCN(S(=O)(=O)c3cccc4nonc34)CC2)cc1OC	1	2	3	-3	8	3	/	/
COc1ccc(/C=C2/CCCC(CN(C)C)C2=O)cc1 (stereo unspecified)	0	-9	-16	-5	2	4	/	/
COc1cc(/C=C2\S/C(=N/S(=O)(=O)Cc3ccccc3)NC2=O)c([N+](=O)[O-])cc1OC	7	-5	5	8	78*	-3	71*	33*
Cc1ccc(N/N=C(/Sc2nnnn2-c2ccccc2)C(=O)c2ccccc2)cc1	11	2	-1	10	68*	-2	53*	21*	dCAG dye DR=i
O=C(CNC(=O)c1ccc(-c2ccccc2)cc1)Nc1ccc(S(=O)(=O)Nc2ncccn2)cc1	-2	-8	-13	1	38*	0	29	10*
CC(=O)Nc1ccc(S(=O)(=O)Nc2nc3ccccc3nc2Nc2ccccc2)cc1	-1	0	0	5	47*	4	40*	9.6*
O=S(=O)(Nc1nc(-c2ccccc2)cs1)c1cccc(C(F)(F)F)c1	-1	-21	-3	20	78*	1	57*	22*
Cc1ccc(C)c(S(=O)(=O)Nc2ccccc2C(=O)Nc2cc(C)on2)c1	-2	-20	-10	11	77*	3	77*	32*	dCAG dye DR=i
COc1c(/C=C2\SC(=Nc3ccccc3Cl)NC2=O)cccc1[N+](=O)[O-]	-2	-60	-21	11	37*	-1	71*	29*	dCAG dye DR=i
O=C(CCCOc1ccc(Cl)cc1)Nc1cccc(C(=O)O)c1	0	4	-8	2	3	3	/	/
COc1cc(/C=N/NC(=O)CSc2cc(C)c(Br)cc2C)ccc1O	1	-16	-4	-1	6	-4	/	/
COc1ccc(-n2c(-c3ccco3)n[nH]c2=S)cc1	0	7	6	1	5	-2	/	/
CCc1ccccc1NC(=O)c1cccc(NC(=O)/C=C/c2ccco2)c1	18	-23	-25	-3	10	5	/	/
COc1ccc(/C=C2\SC(=Nc3ccccc3Cl)NC2=O)c(OC)c1	0	-20	-10	3	39*	-1	46*	13*
O=C(Nc1ccc(-n2cccn2)cc1)C1CCCCN1Cc1cccc2cccnc12 (stereo unspecified)	4	-42	-4	0	0	0	/	/
O=C(Nc1ccccc1C(=O)O)c1cccc(NS(=O)(=O)c2ccc(Br)cc2)c1	2	-38	-45	5	81*	0	68*	26*
COc1cc(C(=O)Nc2nnc(S(=O)(=O)N3CCCCCC3)s2)cc(OC)c1OC	-6	-7	-11	0	52*	4	53*	14*
COc1cc(/C=C2/S/C(=N/S(=O)(=O)c3ccccc3)NC2=O)c([N+](=O)[O-])cc1OC	33*	6	5	11	78*	-3	77*	41*
O=C(/C=C/c1ccc2c(c1)OCO2)Nc1c(C(=O)O)[nH]c2ccccc12	-1	2	11	8	45*	-2	38*	13*
SMILES	PRMT1 inh	HTRA1 inh	ABHD4 inh	DAGLB inh	rCAG RNA binder	LEDGF integ inh	rCAG bind conf	dCAG dye counter	others
NCc1csc(NC(=O)Nc2cccc(Cl)c2)n1	-4	/	6	/	35*	3	10	8.4*
CC1CCc2c(sc(NC(=O)c3ccco3)c2C(=O)O)C1 (stereo unspecified)	-1	-4	13	7	16	-1	/	/
CCOc1cc(OCC)cc(C(=O)O)c1	1	3	6	3	-3	-1	/	/
COc1cc2c(cc1OC)C1(Nc3c-2c(Cc2ccccc2)nn3-c2ccccc2)C(=O)Nc2ccccc21 (stereo unspecified)	2	-48	-9	-1	17	0	/	/
O=C(NCC1CCCO1)C1c2ccccc2C(=O)N1Cc1ccc2c(c1)OCO2 (stereo unspecified)	2	3	-3	-3	4	5	/	/
COCCN1CCn2c(nc3cc([N+](=O)[O-])ccc32)C1	3	4	1	0	3	4	/	/
COc1ccc(/C=C/C(=O)Nc2ccc(S(=O)(=O)Nc3onc(C)c3C)cc2)cc1OC	0	-3	1	0	39*	3	38*	11*
COc1cc(C(=O)Nc2c(C(=O)O)[nH]c3ccc(C)cc23)cc(OC)c1OC	14	2	-1	3	54*	-9	27	5.3*
CCCNC(=O)C(Cc1ccccc1)NS(=O)(=O)c1ccc2c(c1)CCC(=O)N2 (stereo unspecified)	1	-1	7	-2	-1	-3	/	/
